# High-throughput results: PubChem, several laboratories
# Most compounds without a hit are left out; they make up all but 3.1% or so of the library.
# LEDGF integ inh = blocks HIV-1 LEDGF/p75-dependent DNA integration; AID 743269; inhibition, % at 3.7 µM; TR-FRET IN-LEDGF/p75 DNA integration, Eu/Cy5; 0.64% of 370,000 active;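 active = inhibition above the screen-wide mean plus 3 SD, cut at about 13% in these data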;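 note: signal is the Cy5 over europium emission ratio at 671 and 618 nm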
# CSN inh = CSN deneddylation inhibition. 0.38% of 360,000 active. Purified CSN, SCF-Nedd8-OG deneddylation, fluorescence polarization. inhibition, % at 12.5 µM. Q92905;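 active = pattern-corrected inhibition above about 35%, with an unprinted fluorescence ratio check between 0.5 and 1.5, limit read from the data, passing the limit was not always enough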
# Target sequence (Q92905 whole entry, looked up, one chain of several): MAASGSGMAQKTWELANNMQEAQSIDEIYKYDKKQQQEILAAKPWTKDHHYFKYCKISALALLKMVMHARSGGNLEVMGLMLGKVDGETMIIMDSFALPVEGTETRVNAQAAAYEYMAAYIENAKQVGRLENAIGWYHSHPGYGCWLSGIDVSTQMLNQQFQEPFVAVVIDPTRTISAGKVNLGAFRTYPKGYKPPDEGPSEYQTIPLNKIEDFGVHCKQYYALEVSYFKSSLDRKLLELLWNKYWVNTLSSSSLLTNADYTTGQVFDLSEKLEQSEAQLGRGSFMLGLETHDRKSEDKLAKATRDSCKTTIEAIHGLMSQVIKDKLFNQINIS
#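 Assay system: purified human Csn5 enzyme expressed in HEK293T cells; Input: 0.24 nM Csn5 enzyme, final concentration; Reagent: 10 nM SCFSkp2-Nedd8OG; Compound dosing: 12.5 µM single point; Times: reaction 90 min, room temperature; Technique: fluorescence polarization readout.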
# ATG4B inh = ATG4B (human) cysteine protease inhibition. ATG4B cleavage of LC3-PLA2, NBD-HPC fluorescence, 1 h. inhibition, % at 8.33 µM. 0.51% of 340,000 active; in the data active = inhibition above about 40%
# UHRF1 MBD2 ctr = human UHRF1 methylated DNA binding inhibitors | Q96T88 | UHRF1 binding to methylated oligo, TR-FRET | inhibition, % at 4.4 µM | 0.75% of 370,000 active; in the data active = inhibition above about 21%;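 note: UHRF1 SRA domain binding a hemimethylated CpG hairpin DNA probe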
# MBD2 DNA inh = MBD2-methylated oligo binding inhibition; TR-FRET, MBD2 binding to methylated oligonucleotide; inhibition, % at 4.4 µM; 0.31% of 370,000 active; in the data active = inhibition above about 13%
# rCAG RNA binder = molecules binding r(CAG) RNA repeats; r(CAG) RNA repeat, TO-PRO-1 dye displacement fluorescence; inhibition, % at 3 µM; 1.3% of 370,000 active; AID 651821;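 active = inhibition above the plate cutoff, the mean of all test compounds on that plate plus 3 SD, cut at about 35% in these data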;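 note: higher means more dye released from RNA so lower well fluorescence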
# Numbers stand for hits; i = inactive; nt = not tested or not shown.
SMILES,LEDGF integ inh,CSN inh,ATG4B inh,UHRF1 MBD2 ctr,MBD2 DNA inh,rCAG RNA binder
Cc1cccc(N=Nc2c(N)n[nH]c2-c2ccc(Cl)cc2)c1,i,i,i,i,i,40
COc1ccccc1-c1c(C)nn2c(N3CCN(c4ccccc4OC)CC3)cc(C)nc12,i,i,i,26,i,i
CC(=O)Nc1ccc(NCN2C(=O)C3C4CCC(C4)C3C2=O)cc1 (stereo unspecified),i,i,i,29,i,i
CCOc1ccc(-n2ccc(=O)c(C(=O)Nc3ccc(S(=O)(=O)Nc4nccs4)cc3)n2)cc1,i,i,i,i,i,68.1
O=C(COC(=O)c1ccc([N+](=O)[O-])s1)Nc1ncc(C(F)(F)F)cc1Cl,i,38,i,i,i,i
CC[C@@]1(C(=O)OC)N[C@H](CN(C)C(=O)Nc2ccc(OC)cc2)[C@@H]2C(=O)N(C)C(=O)[C@@H]21,i,i,i,22,i,i
CCOC(=O)c1c(-c2ccc(OC)cc2)csc1NC(=O)CSc1nnc(C)c(=O)[nH]1,i,i,i,i,i,63
COc1ccc(C(C)=O)cc1Cn1c(C)c(C(=O)NCc2ccc(C(C)C)cc2)sc1=O,i,i,nt,i,i,i
Cc1ccc(NC(=O)CN2C(=O)N/C(=C/c3ccc(C)s3)C2=O)cc1,i,58,i,i,i,i
CS(=O)(=O)N(CC(=O)N1CCN(Cc2ccccc2)CC1)Cc1ccccc1,i,82,i,i,i,i
COC(=O)[C@@H]1CCCN1Cc1nc(Cc2ccc(OC)c(OC)c2)no1,i,i,i,33,i,i
Cc1ccc(OCC(=O)NNC(=O)CSc2ncnc3sc(C)c(C)c23)cc1,i,38,i,i,i,i
O=C(Nc1ccccc1)c1ccc[n+](Cc2ccc([N+](=O)[O-])cc2)c1,i,i,i,69,i,i
CCN1C(=O)/C(=C/C=C2\C=CN(CC)c3ccccc32)SC1=S,i,i,i,i,i,i
CCCC/C=C1/[C@H](CC)N(C)C2=N[C@@H](c3ccccc3)CC(=O)N21,i,nt,nt,i,i,nt
COc1cccc(-c2ccc3c(c2)O[C@@H](CN(C)C(=O)C2CCOCC2)[C@H](C)CN([C@H](C)CO)S3(=O)=O)c1,i,i,nt,22,i,i
C=CCn1cccc(C(=O)Nc2cc(OC)ccc2OC)c1=O,i,i,i,29,i,i
Cc1cccc(-c2cccc3c4c([nH]c23)[C@@H]2C[C@H](N(C)C(=O)Nc3ccccc3)[C@H]([C@H](C)O)C(=O)N2CC4)c1,i,nt,nt,i,i,i
CC1(C(=O)NS(=O)(=O)c2ccccc2Cl)CCN1C(=O)C1(c2ccc(Cl)cc2)CCC1 (stereo unspecified),i,i,nt,i,i,47
C[C@@H]1CN([C@H](C)CO)S(=O)(=O)c2ccc(Br)cc2O[C@H]1CN(C)C(=O)C1CC1,i,i,nt,21,i,i
Cc1ccc(CNC(=O)CN2C(C)CCCC2C)cc1 (stereo unspecified),i,i,i,49,i,i
CC(=O)Nc1ccc(/C=N/OCC(=O)Nc2ccc(C)cc2)cc1,i,i,i,i,i,i
Cc1ccc(NC(=O)C2CC(=O)N(c3ccc4c5c(cccc35)CC4)C2)cc1 (stereo unspecified),i,35,i,i,i,i
COC1=C[C@H](C(=O)NCc2ccccc2)[C@H](C)[C@@H](c2ccccc2)CC1=O,i,nt,nt,i,i,i
CC1(C(=O)NC2CCCC2)CCC(=O)N1C1CCN(Cc2ccccc2)CC1 (stereo unspecified),i,i,nt,i,i,i
SMILES,LEDGF integ inh,CSN inh,ATG4B inh,UHRF1 MBD2 ctr,MBD2 DNA inh,rCAG RNA binder
CNC(=O)[C@@H](NC(=O)[C@H](CC(C)C)[C@H](O)C(=O)NO)C(C)(C)C,i,nt,nt,i,i,i
O=C(O)CN1C(=O)/C(=C\c2cccc(OC(=O)c3ccco3)c2)SC1=S,i,i,i,i,i,i
Oc1cc(Nc2ccccc2)cc2cccnc12,i,i,i,i,i,i
O=C(CCS(=O)(=O)c1ccc(F)cc1)Nc1nc(-c2ccccn2)cs1,i,i,i,21,i,i
O=C(Nc1ccc(OC(F)F)cc1)c1ncc(Cl)c(Cl)c1Cl,i,i,i,24,i,i
Cn1nc(Cc2n[nH]c(=S)n2C)c2ccccc2c1=O,i,i,i,56,i,i
COC(=O)/C(=C\c1ccc2c(c1)c1ccccc1n2C)NC(=O)c1ccccc1,i,i,i,i,i,i
COc1ccc(C2C(C(=O)N3CCN(C=O)CC3)CC(=O)N2c2ccc(OC)cc2)cc1 (stereo unspecified),i,nt,nt,i,i,i
CCCCN1C(=O)C(CC(=O)NCc2cccc3ccccc23)CC(C(=O)N2CCOCC2)=C1C (stereo unspecified),i,i,nt,22,i,i
Cc1cc(S(=O)(=O)Nc2nc(CN3CCOCC3)nc3sc4c(c23)CCCC4)ccc1F,i,i,i,i,i,i
CCOC(=O)CC[C@@]1(C(=O)OCC)C[C@@H](CC(=O)N2CCOCC2)C(=O)N2CCCC=C21,i,nt,nt,i,i,i
COCCCn1c(C(=O)Nc2ccc3c(c2)OCO3)cc2c(=O)n3cccc(C)c3nc21,i,42,nt,i,i,i
CCCCOC(=O)CSc1nc(N)c(C#N)c(-c2ccc(OCC)cc2)c1C#N,i,i,i,i,i,i
CCOc1cc2c3c(c1)C(C)=CC(C)(C)N3C(=O)C2=O,i,i,i,i,i,i
N#Cc1ccc(Cn2ccc3ccc(-c4ccc5ccn(C(=O)C6CCCCC6)c5c4)cc32)cc1,i,nt,nt,i,i,i
COc1ccc(NS(=O)(=O)c2cc(NC(=O)c3ccc(=O)[nH]n3)ccc2N2CCOCC2)cc1,i,i,i,29.2,i,i
CCOC(=O)Cc1nn(C)c(=O)c2ccccc12,i,i,i,26,i,i
O=[N+]([O-])c1ccccc1S(=O)(=O)N1CCSCC1,i,i,i,66,i,i
Cc1nnn(C23CC4CC(CC(CC(=O)Nc5ccc(C)c(Cl)c5)(C4)C2)C3)n1,i,i,i,27,i,i
COc1ccc(C(=O)Nc2ccc3c(c2)nc(CN2CCCC2)n3C)cc1,i,i,i,34,i,i
COc1ccc(Cn2c(C)nc3c(c2=O)c2nc4ccccc4nc2n3Cc2ccco2)cc1,13.5,44.6,i,i,17.8,i
FC(F)(F)c1ccccc1NC(=S)NC1CCN(Cc2ccccc2)CC1,i,i,i,37,i,i
COc1ccc(C(=O)N/N=C/c2ccc(OC)c(COc3ccc(F)cc3)c2)cc1,i,i,i,i,i,i
COc1ccc(/C=C2\SC(=S)N(N3CCOCC3)C2=O)c(OC)c1,i,i,i,i,i,i
CC(C)CCN1C(=O)COc2ccccc2C1c1nnnn1-c1ccc2c(c1)OCCO2 (stereo unspecified),i,nt,nt,i,i,i
COC(=O)c1sc(NC(=O)c2cc(-c3ccccc3)nc3ccccc23)c(C#N)c1C,i,i,i,i,i,i
O=c1c(-c2ccc(O)cc2)coc2cc(O)cc(O)c12,i,i,i,i,i,i
Cc1nn(C)c(C)c1N1C(=O)c2cccc3c(Br)ccc(c23)C1=O,i,i,i,22,i,i
